Our source for the yeast fitness values is the RNAGym collection of RNA variant scans (doi:10.1126/science.aae0568).

This sample holds only a part of the variants without activity.

The chains are these.
B1: tRNA (parent)
chain: GUUCCGUUGGCGUAAUGGUAACGCGUCUCCCUCCUAAGGAGAAGACUGCGGGUUCGAGUCCCGUACGGAACG

The variants in the data set derive from B1. As to the kind of experiment: yeast fitness relative to wild type (ratio to wild type); higher = fitter; tRNA-Arg(CCU), competitive growth, 37 C, YPD. The method in brief: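 For this measurement, the tRNA-Arg(CCU) gene was varied by chemical synthesis at a 3% per-site mutation rate across 69 sites, and each variant was placed at the native genomic locus in Saccharomyces cerevisiae. The pooled strains went through a 24-hour competition in YPD at 37°C in six parallel replicates, with amplicons from start and end populations read by 100-nucleotide paired-end sequencing. Darwinian fitness relative to wild type followed from the change in each genotype's frequency. Genotypes needed ≥ 100 starting reads, and estimates < 0.5 were set to 0.5.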
For GUUCCCUUGGCGUAAUGGUAACGCGUCUCCCUCCUAAGGAGAAGACUGCGGGCUCGAGUCCCGUACGGAACG, the yeast fitness turned out to be 0.865.

As to GUUCCUUUGGCGUAAUGGUAACGCGUCUCCCUCCUAAGGGGAAGACUGCGGGUUCGAGUCACGCACGGAACG, the yeast fitness was ≤ 0.5.

Regarding GUUCCGAUGGCGUAAUGGUUACGCGUCUCCCUCCUAAGGAGAAGACUGCGGGUUCGAGUCCCGUACGGAACG, the yeast fitness was 0.776.

For GUUCCGAUGGCGUCAUGGUAACGCAUCUCGCUCCUAAGGAGAAGACUGUGGGUUCGAGUCCCGUACGGAACG, the yeast fitness worked out at 0.557.

For the variant GUUCCGAUGGCGUAAUGGUAACGCGUCUCCCUCCUUAGGAGAAGACUGCGGGUUCGAGUCCCGUACGGAACG, the yeast fitness is 0.607.

For the variant GUUCCGAUGGCGUAAUGGUCGCACGUCUCCCUCCUAAGGAGAAGACUGCGGGUUCGAGUCCCGUACGGAUCG, the yeast fitness is ≤ 0.5.

With GUUCCGAUGGCGUGAUGGUAACGCGUCUCCCUCCUAAGGAGAAGACUGCGGGUUCGAGUCCCGUCCGGAACG, the yeast fitness worked out at 0.662.

As to GUUCCGAUGGCGUAUUGGUAACGCGUCUCCCUCCUAAGGAGAAGACUGCGGGUUCGAGUCCCGUACAGAACG, the yeast fitness was ≤ 0.5.

Turning to GUUCCUUUGGCGUAAUGGUAACGCGUCUCCCUCCGAAGGAGAAGACUGCGGGUUCGAGUCCCGUACGGUACG, the yeast fitness worked out at 1.03.

On to GUUCCGAUGGCGUAAUGGUAGCGCGUCUCGCUCCUGAGGAGAAGAGUGCGGGUUCGUGUCCCGUACGGAACG, for which the yeast fitness came to 0.545.

Consider GUUCCCUUGGCGUAAUGGUAACGCGUCUCCCUCCUAAGGAGAAGACUGCGGGCUCGAGUCCCGUGCGGAACG, for which the yeast fitness was ≤ 0.5.

Consider GUUCCCUUGGCGUAAUGGUAACGCGUCUCCCUCCCAAGGAGAAGACUGCGGGUUCGAGUCCCGUACGGAACG, for which the yeast fitness was found to be 0.866.

Consider GUUCCGAUGGCGUAGUGGUAACACGUCUCCCUCCUAAGGAGAAGACUGCGGGUUCGAGUCCCGUACGGAACG, for which the yeast fitness stood at 0.638.

With GUUCCCUUGGCGUAAUGGUAACGCGUCUCCCUCCUAAGGAGAAGACAGCGGGUUCGAGUGCCGUACGGAACG, the yeast fitness was ≤ 0.5.

For the variant GUUCCGAUGGCGUAAUGGUAUCGCGUCUCCCUCCUAAGGAGAAGCCUGCGGGUUCGAGUCCCGUACGGAACG, the yeast fitness is ≤ 0.5.

For GUUCCGAUGGCGUAAUGGUAACGCGUCUCCCUCCUCAGGAGAAGACUGCGGGUUCAAGUCCCGUACGGAACG, the yeast fitness was ≤ 0.5.

Consider GUUCCGAUGGCGUACUGGUAACGCGUAUCCCUCCUAAGGAGAAGACUGCGGGUUCGAGUCGCGUACGGAACG, for which the yeast fitness was ≤ 0.5.

GUUCCCUUGGCGUAAUGGUAACGCGUCUCCCUCCUAAGGAGAAGACUGCGGGUUCGAGAUCCGUACGGAACG: the yeast fitness is ≤ 0.5.

As for GUUCCGAUGGCGUAAUGGUAACGCGUCUCCCUCCUCAGGAGAAGACUGCGCGUUCGAGUCCCGUACGGAACG, the yeast fitness is ≤ 0.5.

GUUCCGAUGGCGUAAUGGUCGCACGUCUCCCUCCUAAGGAGAAGACUGCGGGUUCAAGUCCCGUACGGAACG: the yeast fitness is ≤ 0.5.

In the case of GUUCCGAUGGCGUAUUGGUAACGCGUCUCGCUCCUAAGGAGCAGACUGCGGGUUCGAGAUCCGUACGGAACG, the yeast fitness was ≤ 0.5.

As for GUUCCGAUGGCGUAAUGGUGACGCGUCUCCCUCAUAAGGAGAAAAUUGCGGGUUCGAGUCCCGUACGGACCG, the yeast fitness is ≤ 0.5.

In the case of GUUCCGAUGGCGUAAUGGUAACGCGUCUCCCUCCUUAGGAGAAGACUGCGGGUUCGAGUACCGCACGGAACG, the yeast fitness is ≤ 0.5.

For GUUCCGAUGGCGUAAUGGUGACGCGUCUCCCUCCUAAGGUGAAGACUGCGGGUUCGAGUCCCGUACGGAACG, the yeast fitness was ≤ 0.5.

GUUCCGAUGGCGUAAUGGUAACGCGUCUCCCUCCUCAGGAGAAGACUGCGGGUUCGCGUCCCGUACGGAACG: the yeast fitness was ≤ 0.5.

As to GUUCCGAUGGCGUAAUGGUCACGCGUCUCCCUCCUAAGGAGAAGACUGCGGGUUCGAGUCCCGUACGGCACG, the yeast fitness came out at 0.609.

Take GUUCCGAUGGCGUAAUGGUACCGCGUCUCCCUCCUGAGGAGAAGACUGCGGGUUCGAGUCCCGUACGCAACG: the yeast fitness was ≤ 0.5.

With GUUCCCUUGGCGUAAUGGUAACGCGUCUCCCUCCAAAGGUCAAGACUGAGGGUUCGAGUCCCGUACGGAACG, the yeast fitness was ≤ 0.5.

For GUUCCCUUGGCGUAAUGGUAACGCGUCUCCCUCCAAAGGAGAACACUGCGGGUUCGAGUCCCGUACGGAACG, the yeast fitness turned out to be 0.569.

As for GUUCCGAUGGCGUAAUGGUGACGCGUCUCCUUCCUAAGGAGAAGACUGCGGGUUCGGGUCCCGUACGGACCG, the yeast fitness was ≤ 0.5.

As to GUUCCGAUGGCGUAAUGGUACCGCGUCUUCCUCCUAGGGAGAAGACUGCGGGUUUGAGUCCCGUACGGAUCG, the yeast fitness is 0.55.

Turning to GUUCCGAUGGCGUAAUGGUGACGCGUCUACCUCCUAAGGAGAAGACUGCGGGUUCGAGUCCCGUACGGAACG, the yeast fitness was 0.544.

In the case of GUUCCCUUGGCGUAAUGGUAACGCGUCACCCUGCUAAGGAGAAGACUGCGGGUUCGAGUCCCGUACGGAACG, the yeast fitness is ≤ 0.5.

In the case of GUUCCGAUGGCGUAAUGGUACCGCGUCUCCCUACUAAGGAGAAGUCUGCGGGUUCGAGUCCCGUACGGAACG, the yeast fitness turned out to be 0.616.

With GUUCCGAUGGCGUACUGGUAACGCGUAUCCCUCCUAAGGAGAAGACCGCGGGUUCGACUCCCGUACGGAACG, the yeast fitness was ≤ 0.5.

With GUUCCCUUGGCGUAAUGGUAACGCGUCUCCCUCCCAAGGAGAAGACUGCGGGUUCGAGCCCCGUACGGAACG, the yeast fitness was ≤ 0.5.

With GUUCCGAUGGCGUUAUGGUCACGCGUCCCCCUCCUAAGGAGAAGAUUGCGGGUUCGAAUCCCGUACGGAACG, the yeast fitness is ≤ 0.5.
